Experimental data: the RNAGym collection of RNA variant scans (doi:10.1126/science.aae0568)
This sample holds only a part of the variants without activity.

B1: tRNA (parent)
chain: GUUCCGUUGGCGUAAUGGUAACGCGUCUCCCUCCUAAGGAGAAGACUGCGGGUUCGAGUCCCGUACGGAACG

Variants of: B1
Assay: yeast fitness relative to wild type (ratio to wild type); higher = fitter; tRNA-Arg(CCU), competitive growth, 37 C, YPD
Method in brief: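 The tRNA-Arg(CCU) gene variants were made by chemical synthesis with a 3% per-site mutation rate at 69 sites and inserted at the native genomic locus of Saccharomyces cerevisiae. After pooling, the strains were competed in YPD at 37°C for 24 hours in six parallel replicates. Gene amplicons from the start population and each end population were read by 100-nucleotide paired-end sequencing, and Darwinian fitness relative to wild type was taken from genotype frequency changes. Genotypes needed ≥ 100 starting reads, and estimates < 0.5 were set to 0.5.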

| Variant | yeast fitness |
| --- | --- |
| C4G C5A C27A | 0.641 |
| C4G C5A C27U G68A | ≤ 0.5 |
| C4G C5A U8C A21C C31A A42G | ≤ 0.5 |
| C4G C5A U19A C24G C29G | ≤ 0.5 |
| C4G C5G | 0.697 |
| C4G C5G A14U A20C C34G A37C C49U | 0.559 |
| C4G C5G A14U C46G A69U | ≤ 0.5 |
| C4G C5G A14U C49G A57U G63A G67A | 0.631 |
| C4G C5G A20G A21U C34G C46A C61A | ≤ 0.5 |
| C4G C5G A43G | 0.556 |
| C4G C5G C11A G38A C49U | ≤ 0.5 |
| C4G C5G C11U G56A C61A | ≤ 0.5 |
| C4G C5G C29U G50C U59A | ≤ 0.5 |
| C4G C5G C30U C31U A37G G50C A57U | ≤ 0.5 |
| C4G C5G C34G | ≤ 0.5 |
| C4G C5G G9A C49A | 0.739 |
| C4G C5G G10A G18A A42C | ≤ 0.5 |
| C4G C5G G56A A69C | ≤ 0.5 |
| C4G C5G U8C G23C C29U A45U G68A | 0.59 |
| C4G C5G U13C U28G | ≤ 0.5 |
| C4G C5G U26C A43G | ≤ 0.5 |
| C4G C5G U26G A45C G67A | 0.664 |
| C4G C5U A36G U54C A69C | ≤ 0.5 |
| C4G C5U A37G C62U | ≤ 0.5 |

| Variant | yeast fitness |
| --- | --- |
| C4G C5U A42G A45U C66U | ≤ 0.5 |
| C4G C5U A42G G67A | ≤ 0.5 |
| C4G C5U A65G A70C | ≤ 0.5 |
| C4G C5U C11A C46A U47A U53A | 0.566 |
| C4G C5U C22G | ≤ 0.5 |
| C4G C5U C31G A43U | ≤ 0.5 |
| C4G C5U C49A A70C | 0.529 |
| C4G C5U C49A G56A G63C G68A | ≤ 0.5 |
| C4G C5U G12C | ≤ 0.5 |
| C4G C5U G23A C55A C61A | ≤ 0.5 |
| C4G C5U G25C G68A | ≤ 0.5 |
| C4G C5U G44C G63A G67U | ≤ 0.5 |
| C4G C5U G44C G67U | ≤ 0.5 |
| C4G C5U G68A | 0.602 |
| C4G C5U U8A G12A G48A A69C | ≤ 0.5 |
| C4G C5U U13A A42U C61U | ≤ 0.5 |
| C4G C5U U16A C34A G68C | 0.508 |
| C4G C5U U19A C55G U64A | ≤ 0.5 |
| C4G C5U U26A C34A | ≤ 0.5 |
| C4G C5U U35C A37U C61A | ≤ 0.5 |
| C4G C11A A14C | ≤ 0.5 |
| C4G C11A A14C C33G A36C A37C A42C A65U | ≤ 0.5 |
| C4G C11A A42U | ≤ 0.5 |
| C4G C11A C30G A65G C66U | ≤ 0.5 |

| Variant | yeast fitness |
| --- | --- |
| C4G C11A C30G C60A | ≤ 0.5 |
| C4G C11A C30G C61G | ≤ 0.5 |
| C4G C11A C46G | 0.693 |
| C4G C11A C66G | ≤ 0.5 |
| C4G C11A G17A A20G C27U A43U C49G C60U | ≤ 0.5 |
| C4G C11A U19C G23C | 0.524 |
| C4G C11A U28G U47G C49G U53G C55G | ≤ 0.5 |
| C4G C11A U32A U35A C49U U59G G67U | ≤ 0.5 |
| C4G C11A U35A C49G | 0.526 |
| C4G C11G | 0.623 |
| C4G C11G A20G A36U G63A A65U C66U | ≤ 0.5 |
| C4G C11G A21U A36U G58C | ≤ 0.5 |
| C4G C11G A36G C55U C61A | 0.52 |
| C4G C11G A65C | 0.576 |
| C4G C11G C22U C46G | ≤ 0.5 |
| C4G C11G C22U C46U | ≤ 0.5 |
| C4G C11G C29A A40G | ≤ 0.5 |
| C4G C11G C29A C30U | ≤ 0.5 |
| C4G C11G C31U G41C U54G | 0.707 |
| C4G C11G C46U U59C C62G A65U | ≤ 0.5 |
| C4G C11G C55U A70G | ≤ 0.5 |
| C4G C11G C55U U59C C61A | ≤ 0.5 |
| C4G C11G G52A C55U C61A | ≤ 0.5 |
| C4G C11G U26A A65G | ≤ 0.5 |

| Variant | yeast fitness |
| --- | --- |
| C4G C11G U26A C60G | ≤ 0.5 |
| C4G C11G U26A U54A C60U | ≤ 0.5 |
| C4G C11G U47A C49U | ≤ 0.5 |
| C4G C11U | 0.967 |
| C4G C11U A14G | 0.556 |
| C4G C11U A14G C46G C55G C61G | ≤ 0.5 |
| C4G C11U A14G C55G G68C | ≤ 0.5 |
| C4G C11U A14G U32C | ≤ 0.5 |
| C4G C11U A14U C30G | ≤ 0.5 |
| C4G C11U A36G | 0.57 |
| C4G C11U A36U G52C | ≤ 0.5 |
| C4G C11U A42U G58A A69U | ≤ 0.5 |
| C4G C11U C49U | 0.562 |
| C4G C11U U19A U32A A37U U64C | ≤ 0.5 |
| C4G C11U U19C U28G A45C U53A G63C | ≤ 0.5 |
| C4G C11U U47A | ≤ 0.5 |
| C4G C22A C55G | ≤ 0.5 |
| C4G C22A C66U | ≤ 0.5 |
| C4G C22A U35A | ≤ 0.5 |
| C4G C22G | 0.787 |
| C4G C22G A45C C55U | ≤ 0.5 |
| C4G C22G C29A A65C | ≤ 0.5 |
| C4G C22G C33G A36C A65G | ≤ 0.5 |
| C4G C22G C33U A36C A40U | 0.663 |

| Variant | yeast fitness |
| --- | --- |
| C4G C22U | 0.976 |
| C4G C22U C34G A36U | ≤ 0.5 |
| C4G C22U C34G A36U C61U | ≤ 0.5 |
| C4G C22U C34G G63C | ≤ 0.5 |
| C4G C22U C46G G63A | ≤ 0.5 |
| C4G C22U C55G | ≤ 0.5 |
| C4G C22U G38C | ≤ 0.5 |
| C4G C22U G50C | ≤ 0.5 |
| C4G C22U G68C | ≤ 0.5 |
| C4G C22U U32C U64C | ≤ 0.5 |
| C4G C24A | 0.634 |
| C4G C24A C34A | 0.563 |
| C4G C24A C46U U64C | ≤ 0.5 |
| C4G C24A G39A A42U U47A C60G | ≤ 0.5 |
| C4G C24G C27A U28C A65U | ≤ 0.5 |
| C4G C24G C30U C46G | ≤ 0.5 |
| C4G C24G C33G G63A | 0.554 |
| C4G C24G U26G G39C C49G A65G | ≤ 0.5 |
| C4G C24U A69U | 0.652 |
| C4G C24U C30A G52C | ≤ 0.5 |
| C4G C24U C62A C66U | ≤ 0.5 |
| C4G C24U U32G A40U U64G | ≤ 0.5 |
| C4G C24U U47C | 0.673 |
| C4G C27A | 0.734 |

| Variant | yeast fitness |
| --- | --- |
| C4G C27A A36G | 0.534 |
| C4G C27A C31U | ≤ 0.5 |
| C4G C27A C46U G67C | ≤ 0.5 |
| C4G C27A C61A C66U A69C | ≤ 0.5 |
| C4G C27A G48A | 0.571 |
| C4G C27G A65U G68U | 0.562 |
| C4G C27G C30G C49U C60U G63C | 0.562 |
| C4G C27G C34U A37C C55U | ≤ 0.5 |
| C4G C27U | 0.789 |
| C4G C27U C29G | ≤ 0.5 |
| C4G C27U C31U | 0.652 |
| C4G C27U C49U | ≤ 0.5 |
| C4G C27U G41C A42C | ≤ 0.5 |
| C4G C27U G58A | 0.61 |
| C4G C29A C30U C62G U64A | ≤ 0.5 |
| C4G C29A C33G A45C G67C | ≤ 0.5 |
| C4G C29A C34U A36U | 0.578 |
| C4G C29A C46A | ≤ 0.5 |
| C4G C29A C60U C61G | ≤ 0.5 |
| C4G C29A U32A A45C A65C | ≤ 0.5 |
| C4G C29G A36C A37U A40C A45G G51A | 0.503 |
| C4G C29G C46U | ≤ 0.5 |
| C4G C29G C49U | 0.588 |
| C4G C29G C61U | 0.562 |

| Variant | yeast fitness |
| --- | --- |
| C4G C29U G56A A65C A70C | 0.77 |
| C4G C30A A42C A69U | ≤ 0.5 |
| C4G C30A A70U | 0.695 |
| C4G C30A C62A | ≤ 0.5 |
| C4G C30A C62U | 0.526 |
| C4G C30A G67A | ≤ 0.5 |
| C4G C30G A40G A65C | ≤ 0.5 |
| C4G C30G A42C C55G | ≤ 0.5 |
| C4G C30G A42U C55U C66A | ≤ 0.5 |
| C4G C30G A69U | ≤ 0.5 |
| C4G C30G C33A | ≤ 0.5 |
| C4G C30G C33A A70G | ≤ 0.5 |
| C4G C30G C33G C66U | ≤ 0.5 |
| C4G C30G C55U | ≤ 0.5 |
| C4G C30G G50U C66U | 0.588 |
| C4G C30G G58A | ≤ 0.5 |
| C4G C30G U32C | ≤ 0.5 |
| C4G C30U A40G C60G | ≤ 0.5 |
| C4G C30U C49U | 0.604 |
| C4G C30U G41A | 0.532 |
| C4G C30U G63C | 0.628 |
| C4G C31A A42C C46G | 0.561 |
| C4G C31G | 0.761 |
